Experimental data from ChEMBL document CHEMBL1158335, “Synthesis and evaluation of some new benzimidazole derivatives as potential antimicrobial agents” (2009).
Calls of active or inactive are those of the source.

Assays:
Bacillus subtilis [1] = experiment: Antibacterial activity against Bacillus subtilis MTCC 121 after 24 hrs; type: functional
Escherichia coli [2] = experiment: Antibacterial activity against Escherichia coli ATCC 25922 at 500 ug/ml after 24 hrs; type: functional, organism-based
How it was run: (§1)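 Organisms grown overnight at 37 °C in buffered glucose broth. A loopful (5 mm diameter) was added to buffered glucose broth containing the test compound and incubated at 37 °C for 24 h. Growth was scored against the untreated control as total inhibition, poor, medium or confluent growth.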

Escherichia coli [3] = experiment: Antibacterial activity against Escherichia coli ATCC 25922 at 10 ug/ml after 24 hrs; type: functional, organism-based; how it was run: as §1
Bacillus subtilis [4] = experiment: Antibacterial activity against Bacillus subtilis MTCC 121 at 500 ug/ml after 24 hrs; type: functional, organism-based; how it was run: as §1
Aspergillus flavus = experiment: Antifungal activity against Aspergillus flavus AIIMS isolate at 30 ug/ml by cup-plate agar diffusion method; type: functional
How it was run: (§2)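 Cup-plate agar diffusion assay against the fungal strains, with amphotericin B as the reference standard.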

Escherichia coli [5] = experiment: Antibacterial activity against Escherichia coli ATCC 25922 after 24 hrs; type: functional
Bacillus subtilis [6] = experiment: Antibacterial activity against Bacillus subtilis MTCC 121 at 200 ug/ml after 24 hrs; type: functional, organism-based; how it was run: as §1
Aspergillus niger = experiment: Antifungal activity against Aspergillus niger AIIMS isolate at 30 ug/ml by cup-plate agar diffusion method; type: functional; how it was run: as §2
Bacillus subtilis [7] = experiment: Antibacterial activity against Bacillus subtilis MTCC 121 at 100 ug/ml after 24 hrs; type: functional, organism-based; how it was run: as §1
Escherichia coli [8] = experiment: Antibacterial activity against Escherichia coli ATCC 25922 at 200 ug/ml after 24 hrs; type: functional, organism-based; how it was run: as §1
Escherichia coli [9] = experiment: Antibacterial activity against Escherichia coli ATCC 25922 at 1 ug/ml after 24 hrs; type: functional, organism-based; how it was run: as §1
Bacillus subtilis [10] = experiment: Antibacterial activity against Bacillus subtilis MTCC 121 at 10 ug/ml after 24 hrs; type: functional, organism-based; how it was run: as §1
Escherichia coli [11] = experiment: Antibacterial activity against Escherichia coli ATCC 25922 at 100 ug/ml after 24 hrs; type: functional, organism-based; how it was run: as §1
Bacillus subtilis [12] = experiment: Antibacterial activity against Bacillus subtilis MTCC 121 at 1 ug/ml after 24 hrs; type: functional, organism-based; how it was run: as §1
Candida albicans = experiment: Antifungal activity against Candida albicans MTCC 1637 at 30 ug/ml by cup-plate agar diffusion method; type: functional; how it was run: as §2

Cc1cccc(C2C(Cl)C(=O)N2c2nnc(Cn3c(C)nc4ccccc43)s2)c1 (stereo not given)
inactive: MIC (Bacillus subtilis [1]) | inhibition (Escherichia coli [2]) | inhibition (Escherichia coli [3]) | Activity (Bacillus subtilis [4]) | diameter of the inhibition zone (DIZ) (Aspergillus flavus) | MIC (Escherichia coli [5]) | inhibition (Bacillus subtilis [6]) | diameter of the inhibition zone (DIZ) (Aspergillus niger) | inhibition (Bacillus subtilis [7]) | inhibition (Escherichia coli [8]) | inhibition (Escherichia coli [9]) | inhibition (Bacillus subtilis [10]) | inhibition (Escherichia coli [11]) | inhibition (Bacillus subtilis [12]) | diameter of the inhibition zone (DIZ) (Candida albicans)
